Blank lines part the entries; values can stand above or below the compound they belong to. Calls of active or inactive are those of the source. The calls are words filed in the database; no cut-off is given here.
Key:
Assay type in all cases: functional
[1] = biological target: P2Y purinoceptor 1 (Meleagris gallopavo) (UniProt P49652); assay: Measure of Agonist Potency at turkey Purinoceptor P2Y1 stably expressed in […] astrocytoma cell; NE means no effect at 100 uM
P2Y purinoceptor 6 [2] = biological target: T1, P2Y purinoceptor 6 (Homo sapiens, UniProt Q15077); assay: Measure of Agonist Potency at human P2Y purinoceptor 6 (hP2Y6) stably expressed in […] astrocytoma cell; NE means no effect at 100 uM
Summary of the method: (§1)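 1321N1 cells stably expressing the human receptor were labelled overnight with 1 μCi [³H]myo-inositol per well in inositol-free DMEM. [³H]inositol phosphate formation was then measured over 10 min at 37 °C with 10 mM LiCl. EC50 came from a four-parameter logistic fit of full concentration-effect curves, averaged over 3–8 independent curves.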

P2Y purinoceptor 2 = P2Y purinoceptor 2 (Homo sapiens, UniProt P41231); assay: Measure of Agonist Potency at human P2Y purinoceptor 2 (hP2Y2) stably expressed in […] astrocytoma cell; summary of the method: as §1
P2Y purinoceptor 4 [3] = biological target: T2, P2Y purinoceptor 4 (Homo sapiens, UniProt P51582); assay: Measure of % Agonist Potency at human P2Y purinoceptor 4 (hP2Y4) stably expressed in […] astrocytoma cell at 10 uM
[4] = biological target: T3, P2Y purinoceptor 11 (Homo sapiens) (UniProt Q96G91); assay: Measure of Agonist Potency at human P2Y purinoceptor 11 (hP2Y11) stably expressed in […] astrocytoma cell at 10 uM
T3 sequence (whole entry): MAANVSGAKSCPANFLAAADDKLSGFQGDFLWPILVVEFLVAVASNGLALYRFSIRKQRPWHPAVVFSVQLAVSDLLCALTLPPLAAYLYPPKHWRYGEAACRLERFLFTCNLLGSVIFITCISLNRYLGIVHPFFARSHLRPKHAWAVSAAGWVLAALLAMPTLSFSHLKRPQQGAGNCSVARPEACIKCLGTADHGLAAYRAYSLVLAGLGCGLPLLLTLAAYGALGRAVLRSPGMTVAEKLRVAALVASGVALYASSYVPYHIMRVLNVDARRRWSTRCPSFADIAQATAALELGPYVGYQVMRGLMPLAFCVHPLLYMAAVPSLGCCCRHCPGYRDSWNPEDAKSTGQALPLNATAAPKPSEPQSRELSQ

P2Y purinoceptor 1 [5] = biological target: P2Y purinoceptor 1 (Meleagris gallopavo, UniProt P49652); assay: Measure of Agonist Potency at turkey Purinoceptor P2Y1 stably expressed in 131N1 astrocytoma cell
[6] = biological target: T3, P2Y purinoceptor 11 (Homo sapiens); assay: Measure of Agonist Potency at human P2Y purinoceptor 11 (hP2Y11) stably expressed in […] astrocytoma cell at 10 uM; NE means no effect at 100 uM
P2Y purinoceptor 4 [7] = biological target: T2, P2Y purinoceptor 4; assay: Measure of Agonist Potency at human P2Y purinoceptor 4 (hP2Y4) stably expressed in 131N1 astrocytoma cell; summary of the method: as §1
P2Y purinoceptor 1 [8] = biological target: P2Y purinoceptor 1 (Homo sapiens, UniProt P47900); assay: Measure of Agonist Potency at human P2Y purinoceptor 1 (hP2Y1) stably expressed in […] astrocytoma cell; summary of the method: as §1
P2Y purinoceptor 4 [9] = biological target: T2, P2Y purinoceptor 4; assay: Measure of Agonist Potency at human P2Y purinoceptor 4 (hP2Y4) stably expressed in […] astrocytoma cell; NE means no effect at 100 uM; summary of the method: as §1
P2Y purinoceptor 6 [10] = biological target: T1, P2Y purinoceptor 6; assay: Measure of Agonist Potency at human P2Y purinoceptor 6 (hP2Y6) stably expressed in 131N1 astrocytoma cell
Summary of the method: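 Human P2Y6 stably expressed in 1321N1 astrocytoma cells; cells labelled overnight with 1 μCi/well [³H]myo-inositol in inositol-free DMEM. [³H]inositol phosphate formation measured next day over 10 min at 37 °C with 10 mM LiCl. Full concentration-effect curves fitted by four-parameter logistic equation; EC50 averaged from 3–8 independent curves (mean ± SE).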

Sequence of P2Y purinoceptor 1 (Meleagris gallopavo, UniProt P49652) (P49652 whole entry): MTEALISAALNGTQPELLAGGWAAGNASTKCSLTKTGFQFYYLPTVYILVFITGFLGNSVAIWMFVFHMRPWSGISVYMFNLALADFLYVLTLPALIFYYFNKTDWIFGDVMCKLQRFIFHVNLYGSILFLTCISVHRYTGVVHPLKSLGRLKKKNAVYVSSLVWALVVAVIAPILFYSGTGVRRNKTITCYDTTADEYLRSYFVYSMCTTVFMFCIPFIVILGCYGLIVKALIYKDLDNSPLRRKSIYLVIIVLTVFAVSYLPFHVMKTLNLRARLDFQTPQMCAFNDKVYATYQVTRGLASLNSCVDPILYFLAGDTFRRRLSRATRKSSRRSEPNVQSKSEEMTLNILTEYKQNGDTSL
Sequence of P2Y purinoceptor 1 (Meleagris gallopavo) (P49652 whole entry): as above
T1 sequence (Q15077 whole entry): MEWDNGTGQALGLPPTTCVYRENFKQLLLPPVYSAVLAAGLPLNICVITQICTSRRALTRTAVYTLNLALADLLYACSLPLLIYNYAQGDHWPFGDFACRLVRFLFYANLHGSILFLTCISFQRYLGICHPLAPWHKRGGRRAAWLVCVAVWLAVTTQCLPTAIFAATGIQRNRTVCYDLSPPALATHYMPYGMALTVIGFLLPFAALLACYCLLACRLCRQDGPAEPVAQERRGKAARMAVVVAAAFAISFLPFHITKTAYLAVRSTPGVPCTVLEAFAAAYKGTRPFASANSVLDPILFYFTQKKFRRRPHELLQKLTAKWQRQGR
T2 sequence (P51582 whole entry): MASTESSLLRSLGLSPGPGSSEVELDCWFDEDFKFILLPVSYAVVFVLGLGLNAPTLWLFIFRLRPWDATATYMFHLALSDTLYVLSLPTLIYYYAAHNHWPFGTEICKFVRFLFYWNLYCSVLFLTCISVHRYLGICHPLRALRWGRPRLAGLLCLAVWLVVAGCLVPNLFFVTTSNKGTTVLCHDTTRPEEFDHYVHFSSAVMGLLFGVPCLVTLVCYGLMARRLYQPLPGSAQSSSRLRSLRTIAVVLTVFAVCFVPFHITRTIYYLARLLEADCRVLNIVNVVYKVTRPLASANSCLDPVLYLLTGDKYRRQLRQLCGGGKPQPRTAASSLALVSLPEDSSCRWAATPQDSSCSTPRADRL
Sequence of P2Y purinoceptor 1 (Homo sapiens, UniProt P47900) (P47900 whole entry): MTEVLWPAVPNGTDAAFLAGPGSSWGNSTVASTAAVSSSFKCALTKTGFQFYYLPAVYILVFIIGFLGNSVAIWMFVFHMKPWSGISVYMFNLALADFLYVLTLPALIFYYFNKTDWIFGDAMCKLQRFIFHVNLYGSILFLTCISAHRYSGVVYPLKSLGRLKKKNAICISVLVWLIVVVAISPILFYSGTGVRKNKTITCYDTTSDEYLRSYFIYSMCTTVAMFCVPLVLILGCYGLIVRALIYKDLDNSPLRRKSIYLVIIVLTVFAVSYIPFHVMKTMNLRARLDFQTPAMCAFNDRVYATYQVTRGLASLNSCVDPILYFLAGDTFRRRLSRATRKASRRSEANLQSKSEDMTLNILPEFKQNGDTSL
Sequence of P2Y purinoceptor 2 (P41231 whole entry): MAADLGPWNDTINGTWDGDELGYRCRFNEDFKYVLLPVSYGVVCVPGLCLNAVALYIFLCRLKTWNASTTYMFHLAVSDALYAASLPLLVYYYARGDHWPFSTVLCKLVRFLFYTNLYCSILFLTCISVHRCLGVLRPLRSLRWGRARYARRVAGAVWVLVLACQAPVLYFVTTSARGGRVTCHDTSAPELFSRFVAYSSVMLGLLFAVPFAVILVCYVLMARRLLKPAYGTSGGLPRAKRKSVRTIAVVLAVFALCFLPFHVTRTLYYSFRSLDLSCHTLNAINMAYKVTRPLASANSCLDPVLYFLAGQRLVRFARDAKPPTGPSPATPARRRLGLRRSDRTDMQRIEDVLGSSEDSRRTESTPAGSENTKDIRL

NE [1]: inactive
Structure (SMILES): Nc1ncnc2c1ncn2[C@@]12C[C@H]1[C@H](COP(=O)(O)O)[C@@H](O)[C@H]2O

Agonist effect (P2Y purinoceptor 6 [2]): inactive
Structure (SMILES): O=c1ccn(C2C(O)C(O)C3(COP(=O)(O)O)CC23)c(=O)[nH]1 (stereo unspecified)

Agonist effect (P2Y purinoceptor 6 [2]): inactive
Structure (SMILES): O=c1ccn(C2C(O)C(O)C3(COP(=O)(O)OP(=O)(O)O)CC23)c(=O)[nH]1 (stereo unspecified)

Agonist effect (P2Y purinoceptor 6 [2]): inactive
Structure (SMILES): O=c1ccn(C2O[C@H](COP(=O)(O)O)[C@@H](O)[C@@H]2O)c(=O)[nH]1 (stereo partly specified)

EC50 (P2Y purinoceptor 2): 91 nM
Activity (P2Y purinoceptor 4 [3]): 32%
Activity [4]: 34.5%
EC50 (P2Y purinoceptor 1 [5]): 14 nM
Structure (SMILES): Nc1ncnc2c1ncn2[C@H]1[C@H](O)[C@H](O)[C@]2(COP(=O)(O)OP(=O)(O)OP(=O)(O)O)C[C@H]12 (stereo in doubt; form 1)

NE [1]: inactive
Structure (SMILES): Nc1ncnc2c1ncn2[C@@H]1O[C@H](COP(=O)(O)O)[C@@H](O)[C@H]1O (stereo in doubt; form 1)

NE [1]: inactive
Structure (SMILES): Nc1ncnc2c1ncn2[C@@H]1O[C@H](COP(=O)(O)O)[C@@H](O)[C@H]1O (stereo in doubt; form 2)

EC50 (P2Y purinoceptor 2): 15.9 nM
NE [6]: inactive
EC50 (P2Y purinoceptor 4 [7]): 85 nM
Agonist effect (P2Y purinoceptor 6 [2]): inactive
Structure (SMILES): O=c1ccn([C@H]2[C@H](O)[C@H](O)[C@]3(COP(=O)(O)OP(=O)(O)OP(=O)(O)O)C[C@H]23)c(=O)[nH]1 (stereo in doubt; form 2) [N-METHANOCARBA-UTP]

EC50 (P2Y purinoceptor 1 [8]): 1500 nM
EC50 (P2Y purinoceptor 1 [5]): 2800 nM
Structure (SMILES): Nc1ncnc2c1ncn2[C@@H]1O[C@H](COP(=O)(O)O)[C@@H](O)[C@H]1O (stereo in doubt; form 3) [ADENOSINE PHOSPHATE]

NE [6]: inactive
NE (P2Y purinoceptor 4 [9]): inactive
Structure (SMILES): Nc1ncnc2c1ncn2[C@@H]1O[C@H](COP(=O)(O)O)[C@@H](O)[C@H]1O (stereo in doubt; form 4)

EC50 (P2Y purinoceptor 1 [8]): 7200 nM
EC50 (P2Y purinoceptor 1 [5]): 3500 nM
Structure (SMILES): Nc1ncnc2c1ncn2[C@@H]1O[C@H](COP(=O)(O)O)[C@@H](O)[C@H]1O (stereo in doubt; form 4) [ADENOSINE PHOSPHATE]

EC50 (P2Y purinoceptor 6 [10]): 15 nM
Structure (SMILES): O=c1ccn([C@@H]2O[C@H](COP(=O)(O)OP(=O)(O)O)[C@@H](O)[C@H]2O)c(=O)[nH]1 [URIDINE_DIPHOSPHATE]

Reference: ChEMBL document CHEMBL1135398, “Methanocarba modification of uracil and adenine nucleotides: high potency of Northern ring conformation at P2Y1, P2Y2, P2Y4, and P2Y11 but not P2Y6 receptors” (J Med Chem, 2002)
